Source: paper PMC3227549 (Journal of natural products, 2010)
Entries after “also recorded” stand apart in the source; their conditions may differ.

Assays:
[1] = tested on: voltage gated sodium channel (VGSC); conditions: cited from earlier work
[2] = tested on: site 2 of the mammalian VGSC; conditions: cited from earlier work
[3] = tested on: Neuro-2a mouse neuroblastoma cells; assay: Cytotoxicity to Neuro-2a mouse neuroblastoma cells; assay type: cell-based
[4] = tested on: spontaneous Ca2+ oscillations in neocortical neurons; assay: Suppression of spontaneous Ca2+ oscillations; assay type: cell-based, mouse
[5] = tested on: voltage gated sodium channel (VGSC); assay: Sodium influx / activation of VGSC in neocortical neurons; assay type: cell-based; conditions: mouse neocortical neurons
How it was run: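 Primary neocortical neurons from embryonic day 16 Swiss-Webster mice were trypsin-dissociated, given 10 μM cytosine arabinoside on day 2, then Neurobasal/B-27 serum-free medium, and used at DIV 8–13. Cells were loaded for 1 h at 37 °C with 10 μM SBFI-AM and 0.02% Pluronic F-127, then washed in Locke's buffer. Ex 340/380 nm, em 505 nm, read every 5 s, with 60 s baseline before test compound addition. EC50 by nonlinear logistic regression.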

[6] = tested on: H-460 human lung adenocarcinoma cells; assay: Cytotoxicity to H-460 human lung adenocarcinoma cells; assay type: cell-based
[7] = tested on: brine shrimp; assay: Brine shrimp toxicity assay; assay type: in vivo; conditions: pure compound

Structure (SMILES): CCC[C@@H](C)[C@H](O)[C@H](C)[C@H]1OC(=O)[C@H]([C@@H](C)O)NC(=O)[C@H](C(C)C)OC(=O)[C@H](C)[C@H](O)[C@H]([C@@H](C)CC)NC(=O)[C@@]2(C)CSC(=N2)[C@@]2(C)CSC(=N2)c2csc(n2)C[C@H](OC)[C@@H]1C [Compound 1, hoiamide A]
- kind of agonism in stimulation of sodium influx in neocortical neurons [1]: partial agonist
- inhibition of binding of [3H]batrachotoxin to site 2 of the mammalian VGSC [2]: inhibits the binding

Structure (SMILES): CCC[C@@H](C)[C@H](O)[C@H](C)[C@H]1OC(=O)[C@H]([C@@H](C)O)NC(=O)[C@H]([C@@H](C)CC)OC(=O)[C@H](C)[C@H](O)[C@H]([C@@H](C)CC)NC(=O)[C@@]2(C)CSC(=N2)[C@@]2(C)CSC(=N2)c2csc(n2)C[C@H](OC)[C@@H]1C [Compound 2, hoiamide B]
- Neuro-2a (IC50 μM) [3]: Inactive

Structure (SMILES): CCC[C@@H](C)[C@H](O)[C@H](C)[C@@H](O)[C@@H](C)[C@H](Cc1nc(C2=N[C@@](C)(C3=N[C@@](C)(C(=O)N[C@H]([C@@H](O)[C@@H](C)C(=O)OCC)[C@@H](C)CC)CS3)CS2)cs1)OC [Compound 3, hoiamide C]
- suppressed spontaneous Ca2+ oscillations, EC50 [4]: no significant effects; also recorded: no significant pharmacological activity
- stimulated sodium influx, EC50 [5]: no significant effects; also recorded: no significant pharmacological activity
- H-460 (IC50 μM) [6]: Inactive
- LC50 in the brine shrimp toxicity assay [7]: 1.3 µM
- Neuro-2a (IC50 μM) [3]: Inactive
